{"source": "ChEMBL document CHEMBL3784976", "about": "(J Med Chem, 2016)", "key": {"[1]": {"test_system": "Plasma", "assay": "Unbound plasma concentration in Harlan Sprague-Dawley rat model of AITC-induced flinching at 1 mg/kg, po at 1 hr", "type": "ADME, organism-based", "conditions": "in vivo", "procedure,_shortened": "(§1)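 Rats were given vehicle (2% HPMC/1% Tween-80) or compound orally at 1, 3, 10 or 30 mg/kg. After 1 h, 0.1% AITC was injected into one left ventral hind paw, and nocifensive flinching was recorded over the first minute. Unbound plasma concentration was measured at 1 h, n = 8 per dose. In vivo IC50/IC90 came from the exposure–response relationship across individual animals.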"}, "[2]": {"molecular_target": "Transient receptor potential cation channel subfamily M member 8 (Rattus norvegicus) (UniProt Q8R455)", "sequence (Q8R455 whole entry, looked up)": "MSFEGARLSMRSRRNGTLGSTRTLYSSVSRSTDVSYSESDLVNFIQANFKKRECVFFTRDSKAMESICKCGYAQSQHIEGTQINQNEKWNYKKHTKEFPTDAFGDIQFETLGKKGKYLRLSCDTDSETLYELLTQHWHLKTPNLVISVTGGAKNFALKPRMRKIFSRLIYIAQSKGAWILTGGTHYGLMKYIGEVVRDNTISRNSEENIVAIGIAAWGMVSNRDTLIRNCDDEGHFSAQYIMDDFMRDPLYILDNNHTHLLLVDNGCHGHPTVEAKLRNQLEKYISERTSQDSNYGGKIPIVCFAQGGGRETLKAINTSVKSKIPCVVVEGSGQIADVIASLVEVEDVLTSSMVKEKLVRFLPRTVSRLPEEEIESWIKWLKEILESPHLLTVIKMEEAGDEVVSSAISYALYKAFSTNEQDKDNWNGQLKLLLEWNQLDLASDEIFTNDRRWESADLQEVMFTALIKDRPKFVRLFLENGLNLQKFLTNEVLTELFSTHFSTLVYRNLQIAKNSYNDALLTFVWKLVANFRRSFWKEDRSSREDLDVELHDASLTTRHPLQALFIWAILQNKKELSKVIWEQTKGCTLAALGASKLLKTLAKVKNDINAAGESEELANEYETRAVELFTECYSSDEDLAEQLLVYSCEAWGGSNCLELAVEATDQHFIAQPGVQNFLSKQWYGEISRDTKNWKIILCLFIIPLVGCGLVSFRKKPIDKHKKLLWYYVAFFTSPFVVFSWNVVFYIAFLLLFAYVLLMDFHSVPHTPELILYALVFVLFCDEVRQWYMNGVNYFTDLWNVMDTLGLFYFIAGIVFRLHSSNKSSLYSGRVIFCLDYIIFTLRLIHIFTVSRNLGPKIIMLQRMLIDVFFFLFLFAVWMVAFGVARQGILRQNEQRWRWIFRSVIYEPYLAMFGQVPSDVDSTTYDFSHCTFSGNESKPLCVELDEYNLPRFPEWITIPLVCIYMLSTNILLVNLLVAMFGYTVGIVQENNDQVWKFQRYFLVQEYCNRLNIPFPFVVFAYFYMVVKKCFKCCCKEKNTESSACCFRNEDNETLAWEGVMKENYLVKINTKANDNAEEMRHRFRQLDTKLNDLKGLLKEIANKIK", "assay": "Antagonist activity at rat TRPM8 assessed as inhibition of icilin-induced Ca2+ influx up to 10 uM preincubated for 2.5 mins followed by icilin addition measured for 1 min by luminescence assay"}, "[3]": {"molecular_target": "Adenosine receptor A2a (Homo sapiens) (UniProt P29274)", "sequence (P29274 whole entry)": "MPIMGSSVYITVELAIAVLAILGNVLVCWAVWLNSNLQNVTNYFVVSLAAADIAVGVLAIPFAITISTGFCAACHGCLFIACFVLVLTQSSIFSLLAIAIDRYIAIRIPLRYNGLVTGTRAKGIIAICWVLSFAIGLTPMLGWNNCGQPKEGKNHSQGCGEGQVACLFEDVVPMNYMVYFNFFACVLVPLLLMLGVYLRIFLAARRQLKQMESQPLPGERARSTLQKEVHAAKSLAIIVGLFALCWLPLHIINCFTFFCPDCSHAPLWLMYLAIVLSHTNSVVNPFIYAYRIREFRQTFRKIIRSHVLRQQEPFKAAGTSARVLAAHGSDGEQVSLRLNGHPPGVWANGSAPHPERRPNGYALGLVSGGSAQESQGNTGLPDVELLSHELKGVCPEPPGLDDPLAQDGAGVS", "assay": "Displacement of [3H]CGS-21680 from human recombinant adenosine A2A receptor expressed in HEK293 cells assessed as remaining radioligand binding at 10 uM after 120 mins by scintillation counting method relative to control", "type": "cell-based"}, "[4]": {"assay": "Apparent permeability from apical to basolateral side in MDCK cells expressing control vector after 120 mins by LC-MS/MS analysis", "type": "ADME, cell-based, Canis lupus familiaris", "conditions": "dog"}, "[5]": {"molecular_target": "Substance-P receptor (Homo sapiens) (UniProt P25103)", "sequence (P25103 whole entry)": "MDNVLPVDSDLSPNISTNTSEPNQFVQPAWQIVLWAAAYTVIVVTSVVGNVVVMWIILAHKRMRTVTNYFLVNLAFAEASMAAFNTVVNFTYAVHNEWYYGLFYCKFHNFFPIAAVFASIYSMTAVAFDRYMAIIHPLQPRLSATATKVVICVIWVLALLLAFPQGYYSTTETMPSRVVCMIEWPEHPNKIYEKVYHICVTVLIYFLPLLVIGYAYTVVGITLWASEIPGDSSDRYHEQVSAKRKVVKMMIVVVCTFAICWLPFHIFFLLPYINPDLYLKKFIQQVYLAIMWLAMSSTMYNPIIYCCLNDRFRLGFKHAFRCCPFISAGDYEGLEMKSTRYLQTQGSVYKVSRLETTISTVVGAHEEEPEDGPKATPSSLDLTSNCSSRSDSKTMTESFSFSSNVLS", "assay": "Displacement of [125I]-Substance P LYS3 from NK1 receptor in human U373MG cells assessed as remaining radioligand binding at 10 uM after 60 mins by scintillation counting method relative to control", "type": "cell-based", "conditions": "U-373MG ATCC"}, "[6]": {"molecular_target": "Adenosine receptor A3 (Homo sapiens) (UniProt P0DMS8)", "sequence (P0DMS8 whole entry)": "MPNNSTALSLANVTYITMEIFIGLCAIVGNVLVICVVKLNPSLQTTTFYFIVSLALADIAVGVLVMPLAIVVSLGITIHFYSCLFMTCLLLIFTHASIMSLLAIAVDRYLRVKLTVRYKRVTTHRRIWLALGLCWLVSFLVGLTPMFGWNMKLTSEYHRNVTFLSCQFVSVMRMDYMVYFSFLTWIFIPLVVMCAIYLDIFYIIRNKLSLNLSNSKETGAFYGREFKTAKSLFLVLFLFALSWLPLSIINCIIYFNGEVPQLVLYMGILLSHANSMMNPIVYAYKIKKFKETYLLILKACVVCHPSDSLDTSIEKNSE", "assay": "Displacement of [125I]AB-MECA from human recombinant adenosine A3 receptor expressed in HEK293 cells assessed as remaining radioligand binding at 10 uM after 120 mins by scintillation counting method relative to control", "type": "cell-based"}, "[7]": {"molecular_target": "5-hydroxytryptamine receptor 2B (Homo sapiens) (UniProt P41595)", "sequence (P41595 whole entry)": "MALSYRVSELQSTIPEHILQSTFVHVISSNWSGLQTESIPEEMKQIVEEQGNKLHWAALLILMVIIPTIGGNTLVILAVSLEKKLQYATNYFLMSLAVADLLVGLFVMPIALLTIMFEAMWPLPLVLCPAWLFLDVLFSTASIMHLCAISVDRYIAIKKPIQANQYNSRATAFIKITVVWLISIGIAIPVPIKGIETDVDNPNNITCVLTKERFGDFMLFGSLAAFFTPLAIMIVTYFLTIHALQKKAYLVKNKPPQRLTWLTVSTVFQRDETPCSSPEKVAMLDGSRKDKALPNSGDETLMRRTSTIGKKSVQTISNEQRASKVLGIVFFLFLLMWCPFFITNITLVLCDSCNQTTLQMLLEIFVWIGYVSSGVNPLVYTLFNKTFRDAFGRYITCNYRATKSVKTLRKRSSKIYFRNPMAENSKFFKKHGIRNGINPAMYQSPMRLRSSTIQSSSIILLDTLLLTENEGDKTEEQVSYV", "assay": "Displacement of [3H]mesulergine from human recombinant 5HT2B receptor expressed in CHO cells assessed as remaining radioligand binding at 10 uM after 60 mins by scintillation counting method relative to control", "type": "cell-based"}, "[8]": {"molecular_target": "Transient receptor potential cation channel subfamily A member 1 (Rattus norvegicus, UniProt Q6RI86)", "sequence (Q6RI86 whole entry)": "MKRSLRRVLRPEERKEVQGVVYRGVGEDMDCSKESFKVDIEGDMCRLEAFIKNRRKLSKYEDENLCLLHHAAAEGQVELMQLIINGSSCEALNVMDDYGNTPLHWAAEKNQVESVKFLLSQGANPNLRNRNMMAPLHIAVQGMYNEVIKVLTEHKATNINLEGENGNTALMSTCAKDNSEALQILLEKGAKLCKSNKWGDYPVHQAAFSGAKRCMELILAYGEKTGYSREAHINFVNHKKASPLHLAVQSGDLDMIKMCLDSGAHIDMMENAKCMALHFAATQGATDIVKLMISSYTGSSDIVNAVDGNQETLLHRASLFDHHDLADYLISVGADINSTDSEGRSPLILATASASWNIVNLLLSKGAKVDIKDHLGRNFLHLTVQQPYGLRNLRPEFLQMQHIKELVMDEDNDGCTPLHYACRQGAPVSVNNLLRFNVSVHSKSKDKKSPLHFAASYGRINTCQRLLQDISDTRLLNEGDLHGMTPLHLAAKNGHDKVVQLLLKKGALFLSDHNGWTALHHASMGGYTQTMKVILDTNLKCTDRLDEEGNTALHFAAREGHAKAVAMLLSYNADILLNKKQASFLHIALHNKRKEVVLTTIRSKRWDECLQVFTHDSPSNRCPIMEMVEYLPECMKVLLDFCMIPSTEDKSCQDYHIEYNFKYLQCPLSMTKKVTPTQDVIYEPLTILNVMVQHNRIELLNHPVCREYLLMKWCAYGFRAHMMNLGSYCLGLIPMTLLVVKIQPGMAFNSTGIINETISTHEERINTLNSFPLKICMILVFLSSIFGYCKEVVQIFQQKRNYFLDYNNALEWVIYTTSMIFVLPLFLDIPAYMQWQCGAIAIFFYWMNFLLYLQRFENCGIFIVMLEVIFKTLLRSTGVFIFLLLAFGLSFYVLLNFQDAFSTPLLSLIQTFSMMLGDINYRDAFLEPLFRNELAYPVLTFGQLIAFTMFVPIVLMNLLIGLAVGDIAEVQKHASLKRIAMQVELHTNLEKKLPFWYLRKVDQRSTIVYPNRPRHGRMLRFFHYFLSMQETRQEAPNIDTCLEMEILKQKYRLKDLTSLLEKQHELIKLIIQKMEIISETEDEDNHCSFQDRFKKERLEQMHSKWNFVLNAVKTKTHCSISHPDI", "assay": "Agonist activity at rat TRPA1 expressed in tetracycline-inducible T-REx expression system transfected CHO cells by 45Ca2+ uptake assay", "type": "cell-based"}, "[9]": {"assay": "Ratio of unbound plasma concentration in Harlan Sprague-Dawley rat model of AITC-induced flinching at 3 mg/kg, po to IC50 for rat TRPA1 expressed in tetracycline-inducible T-REx expression system transfected CHO cells by 45Ca2+ uptake assay", "type": "ADME, organism-based", "conditions": "in vivo", "procedure,_shortened": "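Rats dosed orally at 1, 3, 10 or 30 mg/kg in 2% HPMC/1% Tween-80 vehicle. After 1 h, unbound plasma concentration measured (n = 8 per dose), intraplantar AITC (0.1%) given and flinching scored over the first minute. Unbound concentration divided by in vitro rat TRPA1 45Ca2+ IC50.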"}, "[10]": {"molecular_target": "Beta-2 adrenergic receptor (Homo sapiens) (UniProt P07550)", "sequence (P07550 whole entry, looked up)": "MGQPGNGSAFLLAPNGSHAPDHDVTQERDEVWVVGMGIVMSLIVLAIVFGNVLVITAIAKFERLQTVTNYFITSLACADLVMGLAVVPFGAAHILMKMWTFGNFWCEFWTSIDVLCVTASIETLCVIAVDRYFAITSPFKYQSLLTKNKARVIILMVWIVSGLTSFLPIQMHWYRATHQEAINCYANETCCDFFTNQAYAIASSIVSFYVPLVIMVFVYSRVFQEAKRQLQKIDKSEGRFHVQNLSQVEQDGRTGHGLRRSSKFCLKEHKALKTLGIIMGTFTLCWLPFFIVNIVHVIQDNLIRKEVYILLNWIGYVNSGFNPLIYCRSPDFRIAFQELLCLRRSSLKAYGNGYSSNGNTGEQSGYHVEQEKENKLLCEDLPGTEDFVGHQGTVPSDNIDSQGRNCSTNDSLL", "assay": "Displacement of (-)-[3H]CGP-12177 from human recombinant adrenergic beta2 receptor expressed in CHO cells assessed as remaining radioligand binding at 10 uM after 120 mins by scintillation counting method relative to control", "type": "cell-based"}, "[11]": {"test_system": "Plasma", "assay": "Unbound plasma concentration in Harlan Sprague-Dawley rat model of AITC-induced flinching at 3 mg/kg, po at 1 hr", "type": "ADME, organism-based", "conditions": "in vivo", "procedure,_shortened": "as §1"}, "[12]": {"assay": "Fraction unbound in rat plasma", "type": "ADME, cell-free"}, "[13]": {"molecular_target": "Histamine H1 receptor (Homo sapiens) (UniProt P35367)", "sequence (P35367 whole entry)": "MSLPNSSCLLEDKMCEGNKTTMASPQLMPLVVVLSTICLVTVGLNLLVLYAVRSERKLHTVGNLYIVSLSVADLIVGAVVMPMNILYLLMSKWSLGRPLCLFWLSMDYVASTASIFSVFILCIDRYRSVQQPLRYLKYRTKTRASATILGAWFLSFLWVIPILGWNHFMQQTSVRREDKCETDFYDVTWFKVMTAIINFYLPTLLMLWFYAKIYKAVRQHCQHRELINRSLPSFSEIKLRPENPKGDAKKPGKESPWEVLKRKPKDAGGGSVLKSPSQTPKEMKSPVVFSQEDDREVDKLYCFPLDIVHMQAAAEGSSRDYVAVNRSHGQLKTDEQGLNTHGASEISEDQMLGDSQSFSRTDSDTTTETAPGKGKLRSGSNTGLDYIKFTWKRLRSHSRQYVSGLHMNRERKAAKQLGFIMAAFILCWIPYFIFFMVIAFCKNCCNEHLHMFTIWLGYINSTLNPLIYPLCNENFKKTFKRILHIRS", "assay": "Displacement of [3H]pyrilamine from human recombinant histamine H1 receptor expressed in HEK293 cells assessed as remaining radioligand binding at 10 uM after 60 mins by scintillation counting method relative to control", "type": "cell-based"}}, "note": "Calls of active or inactive are those of the source. No cut-off for these calls is given here.", "data": [{"smiles": "Cn1cnc2ncn(Cc3nc(CCc4ccc(Cl)cc4)no3)c(=O)c21", "values": [{"measurement": "Cp(f)", "setting": "[1]", "result": 51, "unit": "nM"}, {"measurement": "inhibition", "setting": "[2]", "result": "inactive"}, {"measurement": "Activity", "setting": "[3]", "result": "> 77", "unit": "%"}, {"measurement": "Papp A→B at 2 h", "setting": "[4]", "result": 44.5, "unit": "×10⁻⁶ cm/s"}, {"measurement": "Activity", "setting": "[5]", "result": "> 77", "unit": "%"}, {"measurement": "Activity", "setting": "[6]", "result": "> 77", "unit": "%"}, {"measurement": "Activity", "setting": "[7]", "result": "> 77", "unit": "%"}, {"measurement": "EC50", "setting": "[8]", "result": "> 40", "unit": "µM"}, {"measurement": "Ratio", "setting": "[9]", "result": 2.7}, {"measurement": "Activity", "setting": "[10]", "result": "> 77", "unit": "%"}, {"measurement": "Cp(f)", "setting": "[11]", "result": 190, "unit": "nM"}, {"measurement": "fraction unbound", "setting": "[12]", "result": 0.289}, {"measurement": "Activity", "setting": "[13]", "result": "> 77", "unit": "%"}]}]}
